This note sets out measurements from ChEMBL document CHEMBL4270562, “Synthesis and evaluation of the cytotoxic activity of Furanaphthoquinones tethered to 1H-1,2,3-triazoles in Caco-2, Calu-3, MDA-MB231 cells” (Eur J Med Chem, 2018).

Each structure is given as a SMILES string.

The subject of one series is Calu-3. Description: Cytotoxicity against human Calu3 cells assessed as cell viability at 5 uM after 48 hrs by MTT assay relative to control. The class given is functional. To be noted: Calu-3, 48 h, read-out: Activity. The gist of the method:
(§1)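 Single-concentration screen at 5 μM. Cells were seeded at 32,000/well and pre-incubated 24 h at 37 °C, 5% CO2, then treated 48 h in 10% FBS DMEM or RPMI containing 0.5% DMSO. MTT (2.5 mg/mL solution, 3 h), formazan dissolved in DMSO, absorbance at 570/690 nm. Viability expressed as % of untreated cells, mean ± SD.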

The subject of series [1] is Caco-2. Put plainly: Cytotoxicity against human Caco2 cells assessed as cell viability at 5 uM after 48 hrs by MTT assay relative to control. The class given is functional. Conditions: Caco-2, 48 h, read-out: Activity. The gist of the method: as §1
(Tetrazolium dyes change colour on reduction, which living cells bring about.)

Another series has as its system MDA-MB-231. Put plainly: Cytotoxicity against human MDA-MB-231 cells assessed as cell viability at 5 uM after 48 hrs by MTT assay relative to control. Type of series: functional. Conditions: MDA-MB-231, 48 h, read-out: Activity. The gist of the method:
as §1

Series [2] in a line: Cytotoxicity against African green monkey Vero cells assessed as cell viability at 5 uM after 48 hrs by MTT assay relative to control. Type of series: cell-based. Conditions: chlorocebus sabaeus, read-out: Activity. In outline: as §1
Series [3] in a line: Effect on prothrombin time in human platelet poor plasma at 100 uM after 3 hrs. The class given is ADME, cell-free. The gist of the method:
(§2)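 Citrated platelet-poor plasma tested with sample at 100 μM, vehicle DMSO ≤1%. Clotting times (PT, aPTT) were measured on a coagulation analyzer. DMSO 1% was the negative control and rivaroxaban 100 μM the positive anticoagulant control.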

For another series, the system named is Platelet. Put plainly: Inhibition of arachidonic acid-induced platelet aggregation in human platelet rich plasma at 100 uM preincubated for 2 mins followed by arachidonic acid addition and measured after 3 hrs by turbidimetric analysis. The class given is cell-based. In outline:
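Fresh platelet-rich plasma pre-incubated 2 min at 37 °C with sample (100 μM) before arachidonic acid stimulation. Aggregation was followed turbidimetrically in a lumi-aggregometer. DMSO 1% was the negative control and acetylsalicylic acid 100 μM the positive control.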

Series [4] is described as follows: Cytotoxicity against African green monkey Vero cells assessed as cell viability after 48 hrs by MTT assay relative to control. Type of series: cell-based. To be noted: chlorocebus sabaeus. The gist of the method: (§3)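 Cells seeded at 32,000/well, grown 24 h at 37 °C in 5% CO2, then exposed for 48 h to samples at 5 to 400 μM in 10% FBS DMEM or RPMI with 0.5% DMSO. Vehicle medium with 0.5% DMSO served as control. Viability was read by MTT reduction: MTT solution (2.5 mg/mL) in HBSS for 3 h, DMSO to dissolve formazan, absorbance at 570/690 nm. IC50 (tumour lines) and CC50 (Vero) were derived from survival relative to untreated cells, and SI was calculated from them.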

Series [5] in a line: Effect on activated thromboplastin time in human platelet poor plasma at 100 uM after 3 hrs. The class given is ADME, cell-free. The gist of the method: as §2
For series [6], the system named is Caco-2. Description: Cytotoxicity against human Caco2 cells assessed as cell viability after 48 hrs by MTT assay relative to control. The class given is functional, cell-based. To be noted: Caco-2, 48 h. The gist of the method: as §3
A short description of series [7]: Selectivity index, ratio of CC50 for African green monkey Vero cells to IC50 for human Caco2 cells. Type of series: toxicity. To be noted: Vero cells (CC50) and Caco2 cells (IC50). In outline: as §3

Consider `O=C1C(=O)c2ccccc2C2=C1CC(c1cn(-c3ccc(Cl)c(Cl)c3)nn1)O2` (stereo not given), for which the viability at 5 µM amounted to 111% in the series with Calu-3, 94.4% in the series with Caco-2 [1] and 90.2% with MDA-MB-231. For the same compound, the viability at 48 h, 5 µM in series [2] amounted to 81%.
For `O=C1C(=O)c2ccccc2C2=C1CC(c1cn(-c3ccc(Cl)cc3)nn1)O2` (stereo not given), in that order: 122%, 46.4%, 46.5% and 59.3%.
Regarding `O=C1C2=C(OC(c3cn(-c4ccc(Cl)cc4)nn3)C2)C(=O)c2ccccc21` (stereo not given), the results for the viability at 5 µM with Calu-3, in the series with Caco-2 [1] and in the series with MDA-MB-231 were 134%, 82.1% and 103%, respectively. For the same compound, the viability at 48 h, 5 µM in series [2] amounted to 78.1%.
For the compound `O=C1C(=O)c2ccccc2C2=C1CC(c1cn(-c3ccc([N+](=O)[O-])cc3)nn1)O2` (stereo not given), the figures for the viability at 5 µM in the series on Calu-3, in the series with Caco-2 [1] and in the series on MDA-MB-231 were 133%, 86.9% and 99.2%, respectively. Besides, in [2], the viability at 48 h, 5 µM turned out to be 88.7%.
Turning to `O=C1C(=O)c2ccccc2C2=C1CC(c1cn(-c3cc(Cl)ccc3Cl)nn1)O2` (stereo not given), the values for the viability at 5 µM in the series with Calu-3, in the series on Caco-2 [1] and in the series with MDA-MB-231 were 118%, 78.1% and 82.1%, respectively. The viability at 48 h, 5 µM in series [2] is 74.7%.
For `O=C1C2=C(OC(c3cn(-c4ccccc4)nn3)C2)C(=O)c2ccccc21` (stereo not given), the figures for the viability at 5 µM in the series with Calu-3, in the series with Caco-2 [1] and in the series with MDA-MB-231 were 113%, 88.3% and 109%, respectively. For the same compound, the viability at 48 h, 5 µM in series [2] was 76.2%.
With `O=C1C(=O)c2ccccc2C2=C1CC(c1cn(-c3ccc(F)cc3)nn1)O2` (stereo not given), the viability at 5 µM with Calu-3 is 117%; in the series on Caco-2 [1], 37.9%; with MDA-MB-231, 41.5%. Also, the viability at 48 h, 5 µM in series [2] was found to be 55.8%.
On to `O=C1C(=O)c2ccccc2C2=C1CC(c1cn(-c3ccccc3)nn1)O2` (stereo not given), for which the Activity entry (in series [3]; in the series with Platelet; in series [5]) was “Non-Toxic” in each case. In addition, the CC50 at 48 h in series [4] worked out at 28 µM. Moreover, the viability at 5 µM in the series on Calu-3 turned out to be 110%; in the series on Caco-2 [1] it was 23.9%; in the series on MDA-MB-231, 87.7%. Besides, the viability at 48 h, 5 µM in [2] was found to be 68%. In addition, in the series with Caco-2 [6], the IC50 was 4.48 µM. In addition, the selectivity ratio in series [7] amounted to 6.25.
Take `O=C1C2=C(OC(c3cn(-c4cc(Cl)ccc4Cl)nn3)C2)C(=O)c2ccccc21` (stereo not given): the viability at 5 µM turned out to be 139% in the series on Calu-3, 85.8% in the series on Caco-2 [1] and 104% with MDA-MB-231. Moreover, the viability at 48 h, 5 µM in [2] is 90.4%.
For `O=C1C2=C(OC(c3cn(-c4ccc(F)cc4)nn3)C2)C(=O)c2ccccc21` (stereo not given), in that order: 104%, 77.3%, 97.9% and 73%.
For `Cc1ccc(-n2cc(C3CC4=C(O3)C(=O)c3ccccc3C4=O)nn2)cc1` (stereo not given), in that order: 112%, 88%, 95.3% and 74%.
On to `O=C1C2=C(OC(c3cn(-c4ccc(Cl)c(Cl)c4)nn3)C2)C(=O)c2ccccc21` (stereo not given), for which the viability at 5 µM in the series with Calu-3 was determined as 111%; in the series with Caco-2 [1], 83.9%; in the series with MDA-MB-231, 96.6%. Besides, the viability at 48 h, 5 µM in series [2] amounted to 78.7%.
For `O=C1C2=C(OC(c3cn(-c4ccc([N+](=O)[O-])cc4)nn3)C2)C(=O)c2ccccc21` (stereo not given), in that order: 120%, 95.5%, 97.4% and 63.6%.
As to `COc1ccc(-n2cc(C3CC4=C(O3)c3ccccc3C(=O)C4=O)nn2)cc1` (stereo not given), the values for the viability at 5 µM in the series with Calu-3, in the series with Caco-2 [1] and with MDA-MB-231 were 113%, 23% and 41.1%, respectively. Further, the viability at 48 h, 5 µM in series [2] amounted to 34.1%.
Consider `Cc1ccc(-n2cc(C3CC4=C(O3)c3ccccc3C(=O)C4=O)nn2)cc1` (stereo not given), for which the viability at 5 µM worked out at 111% with Calu-3, 33.3% in the series on Caco-2 [1] and 90.7% in the series on MDA-MB-231. The viability at 48 h, 5 µM in series [2] came out at 41.8%.
In the case of `COc1ccc(-n2cc(C3CC4=C(O3)C(=O)c3ccccc3C4=O)nn2)cc1` (stereo not given), the viability at 5 µM in the series on Calu-3 worked out at 125%; with Caco-2 [1] it was 81.8%; in the series on MDA-MB-231, 99.6%. In series [2], the viability at 48 h, 5 µM stood at 64.8%.

One may read the CC50 as the concentration that lowers cell viability or growth by half. Broadly, the IC50 is the concentration needed to halve the response being measured.
